These results are taken from ChEMBL document CHEMBL1132586, “New water-soluble duocarmycin derivatives: synthesis and antitumor activity of A-ring pyrrole compounds bearing beta-heteroarylacryloyl groups” (J Med Chem, 1999).

Data set [1] relates to HeLa. As to the kind of experiment: Compound was tested in vitro for anticellular activity against HeLa S3 cell growth at 1-hour exposure. The data set is classed as functional, cell-based. The following applies: Homo sapiens.
For data set [2], the system named is HeLa. As to the kind of experiment: Compound was tested in vitro for anticellular activity against HeLa S3 cell growth at 72-hour exposure. As to conditions: Homo sapiens. The data set is classed as functional, cell-based.
The species named for data set [3] is Mus musculus. As to the kind of experiment: Compound was tested for hematotoxicity and the number of white blood cells of tumor bearing mice on day 4(percent of control) was determined, expressed as percent of control. The data set is classed as functional. Put shortly: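 Sarcoma 180-bearing mice dosed iv starting 1 day after sc tumour inoculation; 4 days later orbital-vein blood drawn and white blood cells counted on a microcell counter; value is treated count as percent of control.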

Data set [4] in a line: Aqueous solubility of the compound. The data set is classed as physicochemical. The following applies: water; read-out: S.
For data set [5], the species on record is Mus musculus. As to the kind of experiment: Compound was tested for hematotoxicity and the number of peripheral platelets of normal mice on day 7 (percent of control) was determined, expressed as percent of control. The data set is classed as functional. Put shortly:
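Normal male ddY mice (mean weight 20 ± 1 g) given a single iv tail-vein injection of drug dissolved in saline; 7 days later orbital-vein blood drawn and platelets counted on a microcell counter; value is treated count as percent of control.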

For data set [6], the system named is CCRF S-180. In words: Compound was tested in vivo for antitumor activity against murine sarcoma 180 in mice at 0.25 mg/kg dosage and efficacy is expressed as T/C (mice were implanted subcutaneously with tumor cells and the drug was dosed intravenously). It counts as functional, Mus musculus. As to conditions: route intravenous. Put shortly: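 Sarcoma 180 cells passaged in adult male ddY mice and inoculated sc at the axillary region, 5 mice/group; iv dosing began 1 day after inoculation. Tumour volume = length × width²/2. T/C is treated over control mean tumour volume; effective at ≤42%, Mann–Whitney U test (p < 0.05).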

Data set [7] deals with CCRF S-180. In words: Compound was tested in vivo for antitumor activity against murine sarcoma 180 in mice at 4 mg/kg dosage and efficacy is expressed as T/C (mice were implanted subcutaneously with tumor cells and the drug was dosed intravenously). The following applies: route intravenous.

Take `COC(=O)c1c(C)[nH]c2c1[C@@]13C[C@@H]1CN(C(=O)/C=C/c1ccc(OC)nn1)C3=CC2=O`: the IC50 – broadly, the concentration that inhibits the measured activity by half – in data set [1] is 0.0005 µM; in data set [2] it was 0.00028 µM.
`COC(=O)c1c(C)[nH]c2c(OC(=O)N3CCN(C)CC3)cc3c(c12)[C@H](CBr)CN3C(=O)/C=C/c1ccc(OC)nc1.Cl`: the IC50 in data set [1] was found to be 0.9 µM; in data set [2], 0.11 µM. Also, the Hematotoxicity in data set [3] is given as 92%; in data set [5] it was 38%. The solubility in data set [4] was > 20 mg/mL. In data set [6], this compound registered a T/C of 0.36.
As for `COC(=O)c1c(C)[nH]c2c(OC(=O)N3CCN(C)CC3)cc3c(c12)[C@H](CBr)CN3C(=O)/C=C/c1ccc(OC)cn1.Cl`, the IC50 in data set [1] stood at 1.3 µM; in data set [2], 0.15 µM. Besides, the Hematotoxicity in data set [3] amounted to 105%; in data set [5] it was 38%. Also, the solubility in data set [4] is > 20 mg/mL. In data set [6], this compound showed a T/C of 0.5.
Turning to `COC(=O)c1c(C)[nH]c2c1[C@@]13C[C@@H]1CN(C(=O)/C=C/c1ccc(OC)cn1)C3=CC2=O`, the concentration for half-maximal inhibition (IC50) in data set [1] turned out to be 0.0097 µM; in data set [2] it was 0.0029 µM.
For `COC(=O)c1c(C)[nH]c2c(OC(=O)N3CCN(C)CC3)cc3c(c12)[C@H](CBr)CN3C(=O)/C=C/c1ccc(OC)nn1.Cl`, the IC50 in data set [1] was determined as 1.1 µM; in data set [2], 0.09 µM. In addition, the Hematotoxicity in data set [3] is listed as 115%; in data set [5] it was 51%. In addition, in data set [4], the solubility was > 20 mg/mL. Also, the T/C in data set [6] came out at 0.31.
In the case of `COC(=O)c1c(C)[nH]c2c1[C@@]13C[C@@H]1CN(C(=O)/C=C/c1ccc(OC)nc1)C3=CC2=O`, the IC50 in data set [1] is 0.0033 µM; in data set [2] it was 0.00042 µM. Besides, in data set [7], the T/C is 0.6. The figures for the Hematotoxicity in data set [3] and in data set [5] were 84% and 50%, respectively.
As to `COC(=O)c1c(C)[nH]c2c1[C@@]13C[C@@H]1CN(C(=O)/C=C/c1ccc(OC)cc1)C3=CC2=O`, the Hematotoxicity is 63% in data set [3] and 50% in data set [5]. Moreover, the T/C in data set [6] amounted to 0.34.
Regarding `COC(=O)c1c(C)[nH]c2c(OC(=O)N3CCN(C)CC3)cc3c(c12)[C@H](CBr)CN3C(=O)/C=C/c1cnc(OC)nc1.Cl`, the results for the IC50 in data set [1] and in data set [2] were 1.3 µM and 0.17 µM, respectively. The results for the Hematotoxicity in data set [3] and in data set [5] were 69% and 26%, respectively. Also, the solubility in data set [4] is > 20 mg/mL. In data set [6], this compound had a T/C of 0.26.
For `COC(=O)c1c(C)[nH]c2c1[C@@]13C[C@@H]1CN(C(=O)/C=C/c1cnc(OC)nc1)C3=CC2=O`, the IC50 in data set [1] came out at 0.0025 µM; in data set [2], 0.0009 µM. The Hematotoxicity in data set [3] is recorded as 86%; in data set [5], 28%. This compound also returned a T/C in data set [6] of 0.45.
